Measurements: ChEMBL document CHEMBL1126849, “Synthesis of A-ring fluorinated derivatives of (17 alpha,20E/Z)-[125I]iodovinylestradiols: effect on receptor binding and receptor-mediated target tissue uptake” (J Med Chem, 1993)

What was measured:
Rattus norvegicus [1] = test: Biodistribution in lungs of immature female rat after 12 hour administration of 3 micro Ci (111 kBq) in the absence of 60 microg estradiol; assay type: ADME, organism-based, Lung; settings: in vivo
Summary of the method: (§1)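 Immature female Long Evans rats (21–24 days, 45–70 g), three to five per group, given 125I-labeled steroid (3 μCi, 111 kBq) by lateral tail vein without anesthesia. Vehicle: ethanol diluted in saline with 1% Tween-80, final ethanol 9%, 0.22 μm filtered. +E2 groups received 60 μg unlabeled estradiol co-injected. Killed under ether at set times; tissues KCl-washed, blotted, weighed, gamma counted; %ID/g, mean with SE.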

Rattus norvegicus [2] = test: Biodistribution in thyroid of immature female rat after 1 hr administration of 3 micro Ci (111 kBq) in the absence of 60 microg estradiol; assay type: ADME, organism-based, Thyroid gland; settings: in vivo; summary of the method: as §1
Rattus norvegicus [3] = test: Biodistribution in uterus of immature female rat after 1 hr administration of 3 micro Ci (111 kBq) in the presence of (+E2); assay type: ADME, organism-based; settings: in vivo
Summary of the method: (§2)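 Immature female Long Evans rats (21–24 days, 45–70 g), 3–5 per group, unanesthetized in retention cages, given 3 μCi (111 kBq) 125I-labeled steroid by lateral tail vein. Vehicle: ethanol diluted with saline containing 1% Tween-80, final ethanol 9%. +E2 group co-injected 60 μg unlabeled estradiol (1 h only). Killed under ether; tissues KCl-washed, weighed, gamma-counted. Output: %ID/g (mean, SE) and uterus to blood or nontarget (muscle, spleen, lungs) ratios.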

Rattus norvegicus [4] = test: Biodistribution in blood of immature female rat after 1 hr administration of 3 micro Ci (111 kBq) in the absence of 60 microg estradiol; assay type: ADME, organism-based; settings: in vivo
Summary of the method: (§3)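 Immature female Long Evans rats (21–24 days, 45–70 g), unanesthetized in retention cages, given 3 µCi (111 kBq) 125I-labeled steroid i.v. via lateral tail vein. Vehicle was ethanol diluted in saline containing 1% Tween-80, giving 9% ethanol final. The blocking group received 60 µg unlabeled estradiol co-injected. Rats were killed under ether by axillary bleeding, and tissues were KCl-washed and gamma-counted. Data are %ID/g, mean ± SE, n=3–5.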

Rattus norvegicus [5] = test: Biodistribution in uterus of immature female rat after 3 hour administration of 3 micro Ci (111 kBq) in the absence of 60 microg estradiol; assay type: ADME, organism-based; settings: in vivo; summary of the method: as §2
Rattus norvegicus [6] = test: Biodistribution in lungs of immature female rat after 1 hr administration of 3 micro Ci (111 kBq) in the presence of (+E2); assay type: ADME, organism-based, Lung; settings: in vivo; summary of the method: as §3
Rattus norvegicus [7] = test: Biodistribution in lungs of immature female rat after 5 hour administration of 3 micro Ci (111 kBq) in the absence of 60 microg estradiol; assay type: ADME, organism-based, Lung; settings: in vivo; summary of the method: as §1
Rattus norvegicus [8] = test: Biodistribution in thyroid of immature female rat after 3 hour administration of 3 micro Ci (111 kBq) in the absence of 60 microg estradiol; assay type: ADME, organism-based, Thyroid gland; settings: in vivo; summary of the method: as §1
Rattus norvegicus [9] = test: Biodistribution in muscle of immature female rat after 5 hour administration of 3 micro Ci (111 kBq) in the absence of 60 microg estradiol; assay type: ADME, organism-based, Muscle tissue; settings: in vivo; summary of the method: as §1
[10] = biological target: Estrogen receptor (Mus musculus) (UniProt O08537+P19785); test: Relative binding affinity (RBA) against murine cytoplasmic estrogen receptor incubated at 0-4 degree Celsius for 18 hours; assay type: protein assay
Summary of the method: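 Competitive binding on murine uterine cytoplasmic extract with 20 nM [3H]estradiol and competitor steroids at 2 nM–20 μM, incubated 18 h at 0–4 °C. RBA = 100 × ratio of […] concentration giving 50% competition for specific binding. Mean of three experiments with SD.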

Rattus norvegicus [11] = test: Biodistribution in kidney of immature female rat after 3 hour administration of 3 micro Ci (111 kBq) in the absence of 60 microg estradiol; assay type: ADME, organism-based; settings: in vivo; summary of the method: as §3
Rattus norvegicus [12] = test: Biodistribution in kidney of immature female rat after 5 hour administration of 3 micro Ci (111 kBq) in the absence of 60 microg estradiol; assay type: ADME, organism-based; settings: in vivo; summary of the method: as §3
Rattus norvegicus [13] = test: Biodistribution in uterus / spleen, muscle, lungs of immature female rat after 1 hr administration of 3 micro Ci (111 kBq) in the presence of (+E2); assay type: ADME, organism-based; settings: in vivo
Summary of the method: (§4)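 Same in vivo procedure: immature female Long Evans rats (21–24 days), three to five per group, 3 μCi (111 kBq) tracer i.v. via tail vein in 9% ethanol/saline/1% Tween-80, ± 60 μg estradiol co-injected at 1 h. Uterus %ID/g (gamma counting) divided by blood, or by nontarget organ (muscle, spleen, lungs), %ID/g to give ratios.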

Rattus norvegicus [14] = test: Biodistribution in uterus of immature female rat after 12 hour administration of 3 micro Ci (111 kBq) in the absence of 60 microg estradiol; assay type: ADME, organism-based; settings: in vivo; summary of the method: as §2
Rattus norvegicus [15] = test: Biodistribution in spleen of immature female rat after 5 hour administration of 3 micro Ci (111 kBq) in the absence of 60 microg estradiol; assay type: ADME, organism-based; settings: in vivo; summary of the method: as §1
Rattus norvegicus [16] = test: Biodistribution in uterus of immature female rat after 5 hour administration of 3 micro Ci (111 kBq) in the absence of 60 microg estradiol; assay type: ADME, organism-based; settings: in vivo; summary of the method: as §2
Rattus norvegicus [17] = test: Biodistribution in lungs of immature female rat after 3 hour administration of 3 micro Ci (111 kBq) in the absence of 60 microg estradiol; assay type: ADME, organism-based, Lung; settings: in vivo; summary of the method: as §1
Rattus norvegicus [18] = test: Biodistribution in uterus / spleen, muscle, lungs of immature female rat after 5 hour administration of 3 micro Ci (111 kBq) in the absence of 60 microg estradiol; assay type: ADME, organism-based; settings: in vivo; summary of the method: as §2
Rattus norvegicus [19] = test: Biodistribution in fat of immature female rat after 1 hr administration of 3 micro Ci (111 kBq) in the absence of 60 microg estradiol; assay type: ADME, organism-based, Adipose tissue; settings: in vivo; summary of the method: as §3
Rattus norvegicus [20] = test: Biodistribution in uterus / blood of immature female rat after 1 hr administration of 3 micro Ci (111 kBq) in the absence of 60 microg estradiol; assay type: ADME, organism-based; settings: in vivo; summary of the method: as §4
Rattus norvegicus [21] = test: Biodistribution in spleen of immature female rat after 1 hr administration of 3 micro Ci (111 kBq) in the presence of (+E2); assay type: ADME, organism-based; settings: in vivo; summary of the method: as §1
Rattus norvegicus [22] = test: Biodistribution in uterus / spleen, muscle, lungs of immature female rat after 1 hr administration of 3 micro Ci (111 kBq) in the absence of 60 microg estradiol; assay type: ADME, organism-based; settings: in vivo; summary of the method: as §4
Rattus norvegicus [23] = test: Biodistribution in blood of immature female rat after 12 hour administration of 3 micro Ci (111 kBq) in the absence of 60 microg estradiol; assay type: ADME, organism-based; settings: in vivo; summary of the method: as §3
Rattus norvegicus [24] = test: Biodistribution in uterus of immature female rat after 1 hr administration of 3 micro Ci (111 kBq) in the absence of 60 microg estradiol; assay type: ADME, organism-based; settings: in vivo; summary of the method: as §2
Rattus norvegicus [25] = test: Biodistribution in muscle of immature female rat after 1 hr administration of 3 micro Ci (111 kBq) in the absence of 60 microg estradiol; assay type: ADME, organism-based, Muscle tissue; settings: in vivo; summary of the method: as §1
Rattus norvegicus [26] = test: Biodistribution in muscle of immature female rat after 12 hour administration of 3 micro Ci (111 kBq) in the absence of 60 microg estradiol; assay type: ADME, organism-based, Muscle tissue; settings: in vivo; summary of the method: as §1
Rattus norvegicus [27] = test: Biodistribution in muscle of immature female rat after 3 hour administration of 3 micro Ci (111 kBq) in the absence of 60 microg estradiol; assay type: ADME, organism-based, Muscle tissue; settings: in vivo; summary of the method: as §1
Rattus norvegicus [28] = test: Biodistribution in blood of immature female rat after 3 hour administration of 3 micro Ci (111 kBq) in the absence of 60 microg estradiol; assay type: ADME, organism-based; settings: in vivo; summary of the method: as §3
Rattus norvegicus [29] = test: Biodistribution in uterus / blood of immature female rat after 1 hr administration of 3 micro Ci (111 kBq) in the presence of (+E2); assay type: ADME, organism-based; settings: in vivo; summary of the method: as §4
Rattus norvegicus [30] = test: Biodistribution in liver of immature female rat after 1 hr administration of 3 micro Ci (111 kBq) in the presence of (+E2); assay type: ADME, organism-based; settings: in vivo; summary of the method: as §3

Chain of Estrogen receptor (Mus musculus) (O08537 whole entry, looked up): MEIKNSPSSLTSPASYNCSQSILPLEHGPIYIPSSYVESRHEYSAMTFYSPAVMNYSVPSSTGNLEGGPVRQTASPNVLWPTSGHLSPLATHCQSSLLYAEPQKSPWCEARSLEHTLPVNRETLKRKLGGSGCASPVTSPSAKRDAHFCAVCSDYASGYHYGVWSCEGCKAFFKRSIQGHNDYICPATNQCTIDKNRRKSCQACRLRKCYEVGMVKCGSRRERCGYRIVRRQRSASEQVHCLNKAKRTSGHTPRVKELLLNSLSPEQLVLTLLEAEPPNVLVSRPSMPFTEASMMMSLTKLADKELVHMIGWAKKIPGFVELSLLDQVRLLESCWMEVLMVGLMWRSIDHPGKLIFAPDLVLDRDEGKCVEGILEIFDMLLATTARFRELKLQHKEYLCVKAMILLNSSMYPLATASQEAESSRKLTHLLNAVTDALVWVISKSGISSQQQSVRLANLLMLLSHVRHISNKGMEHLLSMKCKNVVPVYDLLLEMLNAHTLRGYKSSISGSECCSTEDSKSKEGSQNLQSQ
Chain of Estrogen receptor (Mus musculus) (P19785 whole entry, looked up): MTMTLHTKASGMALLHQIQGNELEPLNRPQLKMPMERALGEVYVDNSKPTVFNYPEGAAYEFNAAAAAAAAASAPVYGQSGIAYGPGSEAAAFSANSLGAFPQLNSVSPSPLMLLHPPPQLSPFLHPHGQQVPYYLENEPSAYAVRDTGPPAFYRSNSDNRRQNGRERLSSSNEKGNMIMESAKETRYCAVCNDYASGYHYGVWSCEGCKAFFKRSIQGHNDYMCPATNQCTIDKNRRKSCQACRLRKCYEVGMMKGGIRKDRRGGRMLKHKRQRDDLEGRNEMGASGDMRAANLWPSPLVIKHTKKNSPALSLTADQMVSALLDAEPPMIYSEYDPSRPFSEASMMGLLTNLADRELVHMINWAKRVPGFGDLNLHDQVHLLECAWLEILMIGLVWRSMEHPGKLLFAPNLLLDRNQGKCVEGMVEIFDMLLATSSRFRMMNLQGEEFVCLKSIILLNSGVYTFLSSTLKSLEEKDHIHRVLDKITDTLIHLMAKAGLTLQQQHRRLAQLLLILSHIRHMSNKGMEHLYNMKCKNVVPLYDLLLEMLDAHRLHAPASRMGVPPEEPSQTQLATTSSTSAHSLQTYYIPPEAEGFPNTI

Row | ID/g (Rattus norvegicus [1]) | ID/g (Rattus norvegicus [2]) | ID/g (Rattus norvegicus [3]) | ID/g (Rattus norvegicus [4]) | ID/g (Rattus norvegicus [5]) | ID/g (Rattus norvegicus [6]) | ID/g (Rattus norvegicus [7]) | ID/g (Rattus norvegicus [8]) | ID/g (Rattus norvegicus [9]) | RBA [10] | ID/g (Rattus norvegicus [11]) | ID/g (Rattus norvegicus [12]) | uterus-to-nontarget tissue uptake ratio (Rattus norvegicus [13]) | ID/g (Rattus norvegicus [14]) | ID/g (Rattus norvegicus [15]) | ID/g (Rattus norvegicus [16]) | ID/g (Rattus norvegicus [17]) | uterus to nontarget tissue ratio (Rattus norvegicus [18]) | ID/g (Rattus norvegicus [19]) | uterus-to-blood ratio of %ID/g (Rattus norvegicus [20]) | SMILES | further results
1 | 0.25% | 205% | 0.39% | 0.45% | 4.03% | 0.42% | 0.37% | 202% | 0.29% | 28.6 | 0.69% | 0.54% | 0.76% | 3.84% | 0.51% | 3.4% | 0.36% | 8.94% | 2.02% | 8.3% | C[C@@H]1Cc2cc(O)c(F)cc2[C@H]2CC[C@@]3(C)[C@@H](CC[C@@]3(O)/C=C\I)[C@H]12 | ID/g (Rattus norvegicus [21]): 0.56%; uterus-to-nontarget tissue uptake ratio (Rattus norvegicus [22]): 5.13%; ID/g (Rattus norvegicus [23]): 0.32%; ID/g (Rattus norvegicus [24]): 3.76%; ID/g (Rattus norvegicus [25]): 0.53%; ID/g (Rattus norvegicus [26]): 0.19%; ID/g (Rattus norvegicus [27]): 0.32%; ID/g (Rattus norvegicus [28]): 0.32%; uterus/blood %ID/g ratio (Rattus norvegicus [29]): 1.2%; ID/g (Rattus norvegicus [30]): 1.83%
2 | 0.37% | 551% | 1.06% | 0.66% | 7.48% | 0.95% | 0.51% | 1446% | 0.4% | 37.9 | 1.08% | 1.08% | 1.11% | 8.31% | 0.66% | 10.96% | 0.66% | 21.03% | 1.43% | 10.55% | CO[C@H]1C[C@@]2(C)[C@@H](CC[C@@]2(O)/C=C\I)[C@@H]2CCc3c(ccc(O)c3F)[C@H]21 | ID/g (Rattus norvegicus [21]): 1.28%; uterus-to-nontarget tissue uptake ratio (Rattus norvegicus [22]): 7.3%; ID/g (Rattus norvegicus [23]): 0.25%; ID/g (Rattus norvegicus [24]): 6.87%; ID/g (Rattus norvegicus [25]): 0.66%; ID/g (Rattus norvegicus [26]): 0.27%; ID/g (Rattus norvegicus [27]): 0.48%; ID/g (Rattus norvegicus [28]): 0.56%; uterus/blood %ID/g ratio (Rattus norvegicus [29]): 1.3%; ID/g (Rattus norvegicus [30]): 2.77%
